In paper PMC9401513 (Clinical Cancer Research, 2021):

Tested on: patients with advanced solid tumors
Test: Adverse events graded by NCI-CTCAE v4.03 in phase I patients
Assay type: in vivo, human
Outline: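 Test compound was given by IV infusion over about 60 min every 3 weeks in sequential dose-escalation cohorts to adults with advanced solid tumors (ECOG 0–1). Adverse events were graded by NCI-CTCAE v4.03 over all cycles and tabulated as treatment-related by dose level. G-CSF was permitted after cycle 1. Antiemetics and corticosteroids were given at the physician's discretion.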

[1] = 0.2 mg/kg every 3 weeks, all cycles, 2 evaluable pts
[2] = 0.5 mg/kg every 3 weeks, all cycles, 2 evaluable pts
[3] = 1.25 mg/kg every 3 weeks, all cycles, 2 evaluable pts
[4] = 2.1 mg/kg every 3 weeks, all cycles, 4 evaluable pts
[5] = 2.8 mg/kg every 3 weeks, all cycles, 96 evaluable pts
[6] = 3.7 mg/kg every 3 weeks, all cycles, 6 evaluable pts
[7] = every 3 weeks, all cycles, N = 112

B1: cofetuzumab pelidotin (conjugate, chains of the INN, looked up)
VH: QVQLVQSGPEVKKPGASVKVSCKASGYTFTDYAVHWVRQAPGKRLEWIGVISTYNDYTYNNQDFKGRVTMTRDTSASTAYMELSRLRSEDTAVYYCARGNSYFYALDYWGQGTSVTVSS
VL: EIVLTQSPATLSLSPGERATLSCRASESVDSYGKSFMHWYQQKPGQAPRLLIYRASNLESGIPARFSGSGSGTDFTLTISSLEPEDFAVYYCQQSNEDPWTFGGGTKLEIK
modifications: auristatin-0101 payload, vc linker
Number of AEs (TRAEs) [1]: 1 n (%) | Pts discontinued due to AEs (TRAEs) [1]: 0 n (%) | Pts with AEs (TRAEs) [1]: 1 (50.0) n (%) | Pts with G3/G4 AEs (TRAEs) [1]: 1 (50.0) n (%) | Pts with SAEs (TRAEs) [1]: 0 n (%) | Pts with dose reduction and temporary discontinuation due to AEs (TRAEs) [1]: 0 n (%) | Pts with dose reduction due to AEs (TRAEs) [1]: 0 n (%) | Pts with temporary discontinuation due to AEs (TRAEs) [1]: 0 n (%) | Number of AEs (TRAEs) [2]: 1 n (%) | Pts discontinued due to AEs (TRAEs) [2]: 0 n (%) | Pts with AEs (TRAEs) [2]: 1 (50.0) n (%) | Pts with G3/G4 AEs (TRAEs) [2]: 0 n (%) | Pts with SAEs (TRAEs) [2]: 0 n (%) | Pts with dose reduction and temporary discontinuation due to AEs (TRAEs) [2]: 0 n (%) | Pts with dose reduction due to AEs (TRAEs) [2]: 0 n (%) | Pts with temporary discontinuation due to AEs (TRAEs) [2]: 0 n (%) | Number of AEs (TRAEs) [3]: 6 n (%) | Pts discontinued due to AEs (TRAEs) [3]: 0 n (%) | Pts with AEs (TRAEs) [3]: 1 (50.0) n (%) | Pts with G3/G4 AEs (TRAEs) [3]: 0 n (%) | Pts with SAEs (TRAEs) [3]: 0 n (%) | Pts with dose reduction and temporary discontinuation due to AEs (TRAEs) [3]: 0 n (%) | Pts with dose reduction due to AEs (TRAEs) [3]: 0 n (%) | Pts with temporary discontinuation due to AEs (TRAEs) [3]: 0 n (%) | Number of AEs (TRAEs) [4]: 28 n (%) | Pts discontinued due to AEs (TRAEs) [4]: 1 (25.0) n (%) | Pts with AEs (TRAEs) [4]: 4 (100.0) n (%) | Pts with G3/G4 AEs (TRAEs) [4]: 0 n (%) | Pts with SAEs (TRAEs) [4]: 1 (25.0) n (%) | Pts with dose reduction and temporary discontinuation due to AEs (TRAEs) [4]: 0 n (%) | Pts with dose reduction due to AEs (TRAEs) [4]: 0 n (%) | Pts with temporary discontinuation due to AEs (TRAEs) [4]: 0 n (%) | Number of AEs (TRAEs) [5]: 475 n (%) | Pts discontinued due to AEs (TRAEs) [5]: 2 (2.1) n (%) | Pts with AEs (TRAEs) [5]: 84 (87.5) n (%) | Pts with G3/G4 AEs (TRAEs) [5]: 40 (41.7) n (%) | Pts with SAEs (TRAEs) [5]: 9 (9.4) n (%) | Pts with dose reduction and temporary discontinuation due to AEs (TRAEs) [5]: 3 (3.1) n (%) | Pts with dose reduction due to AEs (TRAEs) [5]: 7 (7.3) n (%) | Pts with temporary discontinuation due to AEs (TRAEs) [5]: 16 (16.7) n (%) | Number of AEs (TRAEs) [6]: 27 n (%) | Pts discontinued due to AEs (TRAEs) [6]: 0 n (%) | Pts with AEs (TRAEs) [6]: 5 (83.3) n (%) | Pts with G3/G4 AEs (TRAEs) [6]: 3 (50.0) n (%) | Pts with SAEs (TRAEs) [6]: 0 n (%) | Pts with dose reduction and temporary discontinuation due to AEs (TRAEs) [6]: 1 (16.7) n (%) | Pts with dose reduction due to AEs (TRAEs) [6]: 0 n (%) | Pts with temporary discontinuation due to AEs (TRAEs) [6]: 0 n (%) | patients reporting headache after infusion on cycle 1, day 1 or 2 (all patients, every 3 weeks and every 2 weeks cohorts): 29 patients | grade 1–2 peripheral sensory neuropathy (every 2 weeks, N = 25): 20% | grade 3 peripheral sensory neuropathy (every 2 weeks, N = 25): 8% | patients discontinued because of a TRAE (every 2 weeks, N = 25): 4% | patients with dose reduction (every 2 weeks, N = 25): 16% | patients with grade ≥ 3 all-cause AEs (every 2 weeks, N = 25): 72% | temporary discontinuations due to TRAEs (every 2 weeks, N = 25): 44% | treatment-related grade 3–4 neutropenia (every 2 weeks, N = 25): 24% | patients died on study (every 2 weeks, N = 25, disease progression): 16% | deaths because of a treatment-related AE (every 3 weeks and every 2 weeks): None of the patients died because of a treatment-related AE | treatment-emergent, all-cause AEs (every 3 weeks or every 2 weeks): all patients | treatment-related grade 5 AEs (every 3 weeks regimen): ^aNo treatment-related grade 5 AEs were observed with the every 3 weeks regimen. | febrile neutropenia (every 3 weeks, N = 112): 2.7% | grade ≥ 3 treatment-related neutropenia (every 3 weeks, N = 112): 25% | patients discontinued because of a TRAE (every 3 weeks, N = 112): 2.7% | patients with dose reduction (every 3 weeks, N = 112): 6.3% | patients with grade ≥ 3 all-cause AEs (every 3 weeks, N = 112): 79.4% | temporary discontinuations due to TRAEs (every 3 weeks, N = 112): 14.3% | treatment-related peripheral sensory neuropathy (all grade 1 or 2) (every 3 weeks, N = 112): 12.5% | patients died on study (every 3 weeks, N = 112, mostly disease progression): 15.2% | TRAE Alopecia, Grade 1 [7]: 13 (11.6) n (%) | TRAE Alopecia, Grade 2 [7]: 33 (29.5) n (%) | TRAE Alopecia, Grade 3 [7]: 0 n (%) | TRAE Alopecia, Grade 4 [7]: 0 n (%) | TRAE Alopecia, Total [7]: 46 (41.1) n (%) | TRAE Arthralgia, Grade 1 [7]: 16 (14.3) n (%) | TRAE Arthralgia, Grade 2 [7]: 2 (1.8) n (%) | TRAE Arthralgia, Grade 3 [7]: 1 (0.9) n (%) | TRAE Arthralgia, Grade 4 [7]: 0 n (%) | TRAE Arthralgia, Total [7]: 19 (17.0) n (%) | TRAE Decreased appetite, Grade 1 [7]: 11 (9.8) n (%) | TRAE Decreased appetite, Grade 2 [7]: 7 (6.3) n (%) | TRAE Decreased appetite, Grade 3 [7]: 0 n (%) | TRAE Decreased appetite, Grade 4 [7]: 0 n (%) | TRAE Decreased appetite, Total [7]: 18 (16.1) n (%) | TRAE Diarrhea, Grade 1 [7]: 8 (7.1) n (%) | TRAE Diarrhea, Grade 2 [7]: 8 (7.1) n (%) | TRAE Diarrhea, Grade 3 [7]: 1 (0.9) n (%) | TRAE Diarrhea, Grade 4 [7]: 0 n (%) | TRAE Diarrhea, Total [7]: 17 (15.2) n (%) | TRAE Fatigue, Grade 1 [7]: 19 (17.0) n (%) | TRAE Fatigue, Grade 2 [7]: 19 (17.0) n (%) | TRAE Fatigue, Grade 3 [7]: 3 (2.7) n (%) | TRAE Fatigue, Grade 4 [7]: 0 n (%) | TRAE Fatigue, Total [7]: 41 (36.6) n (%) | TRAE Headache, Grade 1 [7]: 13 (11.6) n (%) | TRAE Headache, Grade 2 [7]: 19 (17.0) n (%) | TRAE Headache, Grade 3 [7]: 5 (4.5) n (%) | TRAE Headache, Grade 4 [7]: 0 n (%) | TRAE Headache, Total [7]: 37 (33.0) n (%) | TRAE Myalgia, Grade 1 [7]: 11 (9.8) n (%) | TRAE Myalgia, Grade 2 [7]: 3 (2.7) n (%) | TRAE Myalgia, Grade 3 [7]: 1 (0.9) n (%) | TRAE Myalgia, Grade 4 [7]: 0 n (%) | TRAE Myalgia, Total [7]: 15 (13.4) n (%) | TRAE Nausea, Grade 1 [7]: 28 (25.0) n (%) | TRAE Nausea, Grade 2 [7]: 21 (18.8) n (%) | TRAE Nausea, Grade 3 [7]: 1 (0.9) n (%) | TRAE Nausea, Grade 4 [7]: 0 n (%) | TRAE Nausea, Total [7]: 50 (44.6) n (%) | TRAE Neutropenia, Grade 1 [7]: 0 n (%) | TRAE Neutropenia, Grade 2 [7]: 4 (3.6) n (%) | TRAE Neutropenia, Grade 3 [7]: 17 (15.2) n (%) | TRAE Neutropenia, Grade 4 [7]: 11 (9.8) n (%) | TRAE Neutropenia, Total [7]: 32 (28.6) n (%) | TRAE Peripheral sensory neuropathy, Grade 1 [7]: 7 (6.3) n (%) | TRAE Peripheral sensory neuropathy, Grade 2 [7]: 7 (6.3) n (%) | TRAE Peripheral sensory neuropathy, Grade 3 [7]: 0 n (%) | TRAE Peripheral sensory neuropathy, Grade 4 [7]: 0 n (%) | TRAE Peripheral sensory neuropathy, Total [7]: 14 (12.5) n (%) | TRAE Vomiting, Grade 1 [7]: 10 (8.9) n (%) | TRAE Vomiting, Grade 2 [7]: 14 (12.5) n (%) | TRAE Vomiting, Grade 3 [7]: 4 (3.6) n (%) | TRAE Vomiting, Grade 4 [7]: 0 n (%) | TRAE Vomiting, Total [7]: 28 (25.0) n (%)
